Vif imaging: HIV Vif inhibition | HEK293T cells, Vif self-association by quenched fluorescence, imaging, 24 h | inhibition, % at 7.49 µM | actives 0.35% (n = 340,000) | AID 602346; in the data active = inhibition above about 50%, passing the limit was not always enough
PglD DTNB: inhibitors of Campylobacter jejuni PglD acetyltransferase; purified PglD enzyme, DTNB colorimetric CoA detection; inhibition, % at 12.5 µM; actives 0.098% (n = 360,000); AID 602405; in the data active = inhibition above about 16%, passing the limit was not always enough
PGC1a acetyl inh: modulators of PGC1a acetylation; U2OS PGC1a acetylation, AlphaScreen anti-acetyl-lysine; with virally co-expressed GCN5 acetyltransferase; inhibition, % at 15.6 µM; actives 0.17% (n = 350,000);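 active = every replicate shows inhibition of at least 40%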;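 also: 0% = neutral control wells and 100% = positive control wells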
Cneo AK release: causes C. neoformans cell lysis | AID 651654 | adenylate kinase release luminescence, 4 h; normalised: neutral wells 0, clomiphene wells 100 | lysis activity, % at 15 µM | actives 0.2% (n = 360,000);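 active = mean lysis activity across replicates of at least 80%, whatever share of replicates individually reach that level; inactive = mean lysis activity below 80%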
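Test system: log-phase Cryptococcus neoformans yeast cells; Quantity: yeast cell density of 5 × 10^6 cells/mL; Buffer or medium: YPD; Doses: single compound concentration per well; Timing: 4 h at 37 °C static, read 1 h later; Measured by: AK luminescence; Read-out basis: lysis from increased AK signal; Control set: Clomiphene as positive control.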
FGF22 binding: FGF22 (human) thermal shift binding. Q9HCT0. recombinant FGF22 thermal shift, SYPRO orange fluorescence; percent of sucrose octasulfate shift, DMSO zero. activity (Tm shift, normalised), % at 9.99 µM. actives 1.5% (n = 340,000);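 active = mean Tm shift, scaled 0 neutral to 100 positive control, at about 1.3% or above, every replicate too, limit read from the data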
Target sequence (Q9HCT0 whole entry, looked up): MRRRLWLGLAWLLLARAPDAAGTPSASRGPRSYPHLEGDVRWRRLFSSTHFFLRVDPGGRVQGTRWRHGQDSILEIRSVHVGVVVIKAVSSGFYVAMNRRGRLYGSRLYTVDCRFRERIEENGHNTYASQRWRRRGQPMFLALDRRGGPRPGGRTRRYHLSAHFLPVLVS
Ecoli rRNA inh: inhibitors of bacterial rRNA selective over humanized ribosomes. E. coli WT GFP vs humanized-ribosome RFP mutants, fluorescence, 24 h; hits give low values; DMSO median 0, no signal -100. GFP signal change (wild-type ribosome), % (concentration not given with the values). actives 1.6% (n = 350,000). AID 720706;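 active = significant combined selectivity score with lowered wild-type GFP, culture density cut under 30%, mutant RFP and density less affected; inactive = any of these conditions unmet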
The depositor's hits bear a star; nt = no result given. Hits are enriched below; roughly 2.9% of the tested compounds scored in any of these assays.

SMILES	Vif imaging	PglD DTNB	PGC1a acetyl inh	Cneo AK release	FGF22 binding	Ecoli rRNA inh
CC(C)NC(=O)Nc1ccc2c(c1)C(=O)N([C@@H](C)CO)C[C@H](C)[C@@H](CN(C)Cc1ccc3c(c1)OCO3)OCCCC[C@@H](C)O2	nt	1	3	102*	0	4
Cc1ccc(Nc2nc(N3CCOCC3)nc(N3CCOCC3)n2)cc1	22	-4	nt	6	nt	nt
COc1ccc2c(C=O)cn(C)c2c1	-2	2	14	1	43*	3
CC(Cc1ccccc1)Nc1ncnc2c1ncn2C1OC(CO)C(O)C1O (configuration not stated)	9	3	nt	2	0	nt
COCCOC(=O)N1C(=O)[C@@]2(c3ccccc31)[C@H](C(=O)N1CCN(c3ncccn3)CC1)[C@H]1C(=O)O[C@H](c3ccccc3)[C@H](c3ccccc3)N1[C@@H]2c1ccccc1OCCO	nt	-3	nt	53	0	nt
CCCCC(=O)Nc1ccc(C(=O)NCCc2ccc(S(N)(=O)=O)cc2)cc1	-1	nt	5	nt	43*	19
COC(=O)C[C@@H]1CC[C@H]2[C@H](COc3ccc(NC(=O)Cc4cccs4)cc3C(=O)N2C)O1	nt	nt	nt	nt	nt	-2
O=C(Nc1ccccc1)Nc1ccc2c(c1)[C@H]1C[C@H](CC(=O)N3CCCCC3)O[C@@H](CO)[C@H]1O2	nt	2	-12	4	0	-1
CCCNC(=O)Nc1ccc2c(c1)C(=O)N(C)C[C@@H](OC)[C@H](C)CN(S(C)(=O)=O)[C@H](C)CO2	nt	nt	4	nt	0	3
CCOc1ccc(S(=O)(=O)N2CCCCC2)c(C)c1C	-17	nt	nt	nt	43*	-51
Fc1ccc(Cn2cc(C(=S)N3CCOCC3)c3ccccc32)cc1	-3	1	-13	20	0	-26*
C[C@@H]1CN([C@H](C)CO)C(=O)c2cc(C#CC3CCCCC3)cnc2O[C@@H]1CN(C)C	nt	nt	-7	nt	nt	2
Cc1cc(/C=C2\C(=N)N3N=CSC3=NC2=O)c(C)n1Cc1ccccc1	14	-11	2	4	0	-33*
Cc1ccccc1OS(=O)(=O)c1cn(C)c(=O)n(C)c1=O	7	nt	nt	nt	43*	10
COc1ccc(-n2c(-c3ccc(Cl)cc3)c[n+]3c2CCCCC3)cc1	1	-4	-4	3	nt	-32*
C[C@@H]1CN(C)C(=O)c2ccccc2O[C@H]1CN(C)S(C)(=O)=O	nt	nt	nt	nt	nt	7
O=C(Nc1ccc(F)cc1)N1CCCCN2[C@H](C1)[C@H](c1ccc(C#Cc3ccccc3)cc1)[C@@H]2CO	nt	-2	4	-1	-1	2
C[C@@H]1CN([C@@H](C)CO)C(=O)Cc2cc(NC(=O)Nc3ccc4c(c3)OCO4)ccc2O[C@H]1CN(C)C(=O)NC1CCCCC1	nt	3	6	60	-1	-2
O=C(N[C@@H]1CC[C@H](CCNC(=O)C2CC2)O[C@H]1CO)c1ccncc1	nt	-6	-3	-1	0	3
C[C@@H]1CN([C@@H](C)CO)C(=O)Cc2cc(NC(=O)NC3CCCCC3)ccc2O[C@H]1CN(C)C(=O)Nc1cccc2ccccc12	nt	4	-4	4	0	-1
CC(C)C#Cc1ccc2c(c1)O[C@H](CN(C)C(=O)c1ccccn1)[C@H](C)CN([C@H](C)CO)S2(=O)=O	nt	-4	-14	0	-1	6
Cc1noc2ncnc(Oc3ccccc3Cl)c12	-4	nt	2	nt	43*	-6
CC(=O)N1CC2(C1)[C@H](c1ccccc1)[C@H](CO)N2C(=O)c1ccncc1	nt	nt	nt	nt	nt	3
CC1=C(C)/C(=N\OS(=O)(=O)c2ccccc2)C=CC1=O	55*	-1	18	-10	nt	-1
CC(C)NC(=O)N(C)C[C@H]1OCCCC[C@H](C)Oc2ccc(NC(=O)c3ccncc3)cc2C(=O)N([C@H](C)CO)C[C@@H]1C	nt	-1	2	-2	0	0
SMILES	Vif imaging	PglD DTNB	PGC1a acetyl inh	Cneo AK release	FGF22 binding	Ecoli rRNA inh
CSc1nsc(N/N=C/c2ccc3c(c2)OCO3)c1C#N	-6	nt	5	nt	0	-29*
Cc1nn(-c2ccccn2)c2c1C(=O)CC(C)(C)C2N=[N+]=[N-] (configuration not stated)	-1	-2	nt	0	43*	-21
COc1ccc(S(=O)(=O)Nc2ccc3c(c2)C(=O)N([C@@H](C)CO)C[C@@H](C)[C@@H](CN(C)S(C)(=O)=O)OCCCC[C@@H](C)O3)cc1	nt	4	-2	-2	0	-6
CC1=C(/C=C/C(C)=C/C=C/C(C)=C/C(=O)O)C(C)(C)CCC1	65*	-3	-21	3	0	5
Cc1cc(C)c(COCc2cc(/C=N/O)c(C)cc2C)cc1/C=N/O	-6	3	-29	0	0	-36*
COc1ccc(-c2nc3ccccc3n2Cc2ccc(C)cc2)cc1	nt	nt	-15	nt	nt	nt
CNC[C@H]1Oc2cc(-c3ccncc3)ccc2S(=O)(=O)N([C@@H](C)CO)C[C@H]1C	nt	0	6	1	0	9
O=C1Nc2ccccc2Oc2cc([N+](=O)[O-])ccc21	2	-4	11	-2	43*	nt
CC1CCCCC12NC(=O)N(CC(=O)Nc1ccccc1N1CCOCC1)C2=O (configuration not stated)	0	nt	nt	nt	43*	10
COc1ccc(Sc2cnn(-c3ccccc3)c(=O)c2Cl)cc1	51*	4	nt	8	nt	nt
O=C(NCCc1c[nH]c2ccccc12)C(=O)NCC1OCCCN1S(=O)(=O)c1ccc(F)cc1 (configuration not stated)	2	nt	nt	nt	0	-18*
O=C(Nc1cccc(S(=O)(=O)N2CCCCC2)c1)c1ccc([N+](=O)[O-])o1	-5	-7	-226	6	0	-28*
O=C1N[C@@H](Cc2ccccc2)COCc2cnnn2CC[C@H]1Cc1cccc(F)c1	nt	nt	nt	nt	nt	5
C[C@@H]1CCCCO[C@@H](CN(C)Cc2ccncc2)[C@@H](C)CN([C@@H](C)CO)C(=O)c2cc(NC(=O)Nc3ccccc3)ccc2O1	nt	0	1	0	0	-3
CN1C(=O)c2cc(NC(=O)Cc3cccs3)ccc2OC[C@@H]2O[C@H](CC(=O)NCC3CC3)CC[C@H]21	nt	-2	-4	0	0	6
CN(C)C(=O)C[C@@H]1C[C@H]2c3cc(NS(=O)(=O)c4ccccc4)ccc3O[C@H]2[C@H](CO)O1	nt	0	0	-2	0	3
Cc1cc(NS(=O)(=O)c2ccc(NC(=O)c3ccc([N+](=O)[O-])s3)cc2)nc(C)n1	-5	3	nt	0	0	2
CCCC(=O)Nc1ccc(C(=O)NNC(=S)NC(=O)c2ccc(Br)o2)cc1	-12	nt	-10	nt	1	-27*
Nc1nc(-c2ccc(-c3ccccc3)cc2)cs1	-28	nt	-10	nt	43	-25*
CCCCSc1nn[nH]n1	52*	-2	5	1	0	12
